Reference: ChEMBL document CHEMBL1629658, “A 10-year survey of antifungal susceptibility of candidemia isolates from intensive care unit patients in Greece” (2009)
≈ marks a conversion by molar mass, not a printed value. Numbered stars: 1 amine (or outer) side, 2 acyl side, 3 side chain; on linkers, the order of the positions; unused ones are H or OH. Bridge positions count the residues as written; N and C are the ends. Square brackets hold non-standard residues; d marks the D form. Peptide text beside a SMILES is read from it. * marks the point of attachment. hTyr(3S-OH,4S-OH,3'-OSO3H) = N[C@H](C(=O)O)[C@H](O)[C@@H](O)c1ccc(O)c(OS(=O)(=O)O)c1; pTerphenylCO(4''-OnC5H11) = CCCCCOc1ccc(-c2ccc(-c3ccc(C(=O)*)cc3)cc2)cc1; Orn(4R-OH,5R-OH) = O=C([C@H](C[C@@H](O)[C@@H](O)N[*:3])N[*:1])[*:2]; hTyr(3S-OH,4S-OH) = N[C@H](C(=O)O)[C@H](O)[C@@H](O)c1ccc(O)cc1; Pro(3S-OH,4S-Me) = C[C@H]1CN[C@H](C(=O)O)[C@H]1O; X1 = CCCCCOc1ccc(-c2cc(-c3ccc(C(=O)*)cc3)no2)cc1; Gln(3R-OH) = NC(=O)C[C@@H](O)[C@H](N)C(=O)O; Hyp = O=C(O)[C@@H]1C[C@@H](O)CN1

Assays:
Type in all cases: functional
Pichia kudriavzevii [1] = assay: Antifungal activity against Candida krusei isolated from candidemia patient by AFST-EUCAST microdilution method
Clavispora lusitaniae = assay: Antifungal activity against Clavispora lusitaniae isolated from candidemia patient by AFST-EUCAST microdilution method
Candida parapsilosis [2] = assay: Antifungal activity against Candida parapsilosis isolated from candidemia patient by AFST-EUCAST microdilution method; details: Lodderomyces parapsilosis
Candida dubliniensis = assay: Antifungal activity against Candida dubliniensis isolated from candidemia patient by AFST-EUCAST microdilution method
[3] = Antifungal activity against Candida pulcherrima isolated from candidemia patient by AFST-EUCAST microdilution method; details: Metschnikowia pulcherrima
Yarrowia lipolytica = assay: Antifungal activity against Candida lipolytica isolated from candidemia patient by AFST-EUCAST microdilution method
Candida tropicalis = assay: Antifungal activity against Candida tropicalis isolated from candidemia patient by AFST-EUCAST microdilution method
[4] = tested on: Meyerozyma guilliermondii; assay: Antifungal activity against Candida guilliermondii isolated from candidemia patient by AFST-EUCAST microdilution method
[Candida] intermedia = Antifungal activity against Candida intermedia isolated from candidemia patient by AFST-EUCAST microdilution method; details: Sungouiella intermedia
Diutina rugosa = assay: Antifungal activity against Candida rugosa isolated from candidemia patient by AFST-EUCAST microdilution method
Candida albicans = assay: Antifungal activity against Candida albicans isolated from candidemia patient by AFST-EUCAST microdilution method
Kluyveromyces marxianus = assay: Antifungal activity against Candida kefyr isolated from candidemia patient by AFST-EUCAST microdilution method
Wickerhamomyces anomalus = assay: Antifungal activity against Candida pelliculosa isolated from candidemia patient by AFST-EUCAST microdilution method; details: Hansenula anomala
Nakaseomyces glabratus = assay: Antifungal activity against Candida glabrata isolated from candidemia patient by AFST-EUCAST microdilution method
Candida parapsilosis [5] = assay: Antifungal activity against Candida parapsilosis ATCC 22019 isolated from candidemia patient by AFST-EUCAST microdilution method; details: Lodderomyces parapsilosis
How it was run: (§1)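 Designated quality-control strain included on every testing occasion and run by the AFST-EUCAST broth microdilution reference procedure (EDef 7.1) alongside the clinical isolates. Its MICs were checked against the reference range for EUCAST-evaluated drugs. Pure standard compounds were used: azoles, amphotericin B, flucytosine and echinocandins.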

Pichia kudriavzevii [6] = assay: Antifungal activity against Candida krusei ATCC 6258 isolated from candidemia patient by AFST-EUCAST microdilution method; how it was run: as §1

Structure (SMILES)	MIC (Pichia kudriavzevii [1]) [µg/mL]	MIC90 (Pichia kudriavzevii [1]) [µg/mL]	MIC90 (Clavispora lusitaniae) [µg/mL]	MIC90 (Candida parapsilosis [2]) [µg/mL]	MIC (Candida dubliniensis) [µg/mL]	MIC [3] [µg/mL]	MIC (Yarrowia lipolytica) [µg/mL]	MIC90 (Candida tropicalis) [µg/mL]	MIC [4] [µg/mL]	MIC ([Candida] intermedia) [µg/mL]	MIC (Diutina rugosa) [µg/mL]	MIC (Candida albicans) [µg/mL]	MIC90 (Candida albicans) [µg/mL]	MIC (Kluyveromyces marxianus) [µg/mL]	MIC (Wickerhamomyces anomalus) [µg/mL]	MIC90 (Nakaseomyces glabratus) [µg/mL]	MIC (Candida parapsilosis [5]) [µg/mL]	MIC (Pichia kudriavzevii [6]) [µg/mL]	other results
C[C@@H]1[C@H](O)[C@@H](C)/C=C/C=C/C=C/C=C/C=C/C=C/C=C/[C@H](O[C@@H]2O[C@H](C)[C@@H](O)[C@H](N)[C@@H]2O)C[C@@H]2O[C@](O)(C[C@@H](O)C[C@@H](O)[C@H](O)CC[C@@H](O)C[C@@H](O)CC(=O)O[C@H]1C)C[C@H](O)[C@H]2C(=O)O [AMPHOTERICIN B]	0.25 (≈ 0.271 µM)	0.25 (≈ 0.271 µM)	4 (≈ 4.33 µM)	0.25 (≈ 0.271 µM)	0.06 (≈ 0.0649 µM)	0.12 (≈ 0.13 µM)	1 (≈ 1.08 µM)	0.25 (≈ 0.271 µM)	0.5 (≈ 0.541 µM)	0.5 (≈ 0.541 µM)	0.12 (≈ 0.13 µM)	0.12 (≈ 0.13 µM)	0.12 (≈ 0.13 µM)	0.5 (≈ 0.541 µM)	0.25 (≈ 0.271 µM)	0.5 (≈ 0.541 µM)			MIC (Candida tropicalis): 0.25 µg/mL (≈ 0.271 µM); MIC (Nakaseomyces glabratus): 0.5 µg/mL (≈ 0.541 µM)
CCCCCOc1ccc(-c2ccc(-c3ccc(C(=O)N[C@H]4C[C@@H](O)[C@@H](O)NC(=O)[C@@H]5[C@@H](O)[C@@H](C)CN5C(=O)[C@H]([C@@H](C)O)NC(=O)[C@H]([C@H](O)[C@@H](O)c5ccc(O)cc5)NC(=O)[C@@H]5C[C@@H](O)CN5C(=O)[C@H]([C@@H](C)O)NC4=O)cc3)cc2)cc1 [ANIDULAFUNGIN] ({pTerphenylCO(4''-OnC5H11)}-[Orn(4R-OH,5R-OH)]T[Hyp][hTyr(3S-OH,4S-OH)]T[Pro(3S-OH,4S-Me)]; lactam 1-C)		0.06 (≈ 0.0526 µM)	1 (≈ 0.877 µM)	2 (≈ 1.75 µM)	0.03 (≈ 0.0263 µM)	0.03 (≈ 0.0263 µM)	0.03 (≈ 0.0263 µM)	0.25 (≈ 0.219 µM)	0.5 (≈ 0.438 µM)	0.03 (≈ 0.0263 µM)	0.12 (≈ 0.105 µM)		0.12 (≈ 0.105 µM)	16 (≈ 14 µM)	1 (≈ 0.877 µM)	0.12 (≈ 0.105 µM)	0.5 (≈ 0.438 µM)	0.25 (≈ 0.219 µM)	
CC[C@H](C)C[C@H](C)CCCCCCCCC(=O)N[C@H]1C[C@@H](O)[C@@H](NCCN)NC(=O)[C@@H]2[C@@H](O)CCN2C(=O)[C@H]([C@H](O)CCN)NC(=O)[C@H]([C@H](O)[C@@H](O)c2ccc(O)cc2)NC(=O)[C@@H]2C[C@@H](O)CN2C(=O)[C@H]([C@@H](C)O)NC1=O [CASPOFUNGIN]	0.5 (≈ 0.457 µM)	0.12 (≈ 0.11 µM)	1 (≈ 0.915 µM)	2 (≈ 1.83 µM)	0.25 (≈ 0.229 µM)	0.03 (≈ 0.0274 µM)	0.12 (≈ 0.11 µM)	0.25 (≈ 0.229 µM)	1 (≈ 0.915 µM)	0.03 (≈ 0.0274 µM)	0.25 (≈ 0.229 µM)	0.12 (≈ 0.11 µM)	0.12 (≈ 0.11 µM)	8 (≈ 7.32 µM)	0.03 (≈ 0.0274 µM)	1 (≈ 0.915 µM)	2 (≈ 1.83 µM)	0.5 (≈ 0.457 µM)	
OC(Cn1cncn1)(Cn1cncn1)c1ccc(F)cc1F [FLUCONAZOLE]	32 (≈ 104 µM)	32 (≈ 104 µM)	4 (≈ 13.1 µM)	4 (≈ 13.1 µM)	0.12 (≈ 0.392 µM)			2 (≈ 6.53 µM)		1 (≈ 3.27 µM)	2 (≈ 6.53 µM)		0.5 (≈ 1.63 µM)	0.12 (≈ 0.392 µM)	2 (≈ 6.53 µM)	16 (≈ 52.2 µM)			
Nc1nc(=O)[nH]cc1F [FLUCYTOSINE]		2 (≈ 15.5 µM)	2 (≈ 15.5 µM)	0.5 (≈ 3.87 µM)	0.12 (≈ 0.93 µM)	0.12 (≈ 0.93 µM)	0.12 (≈ 0.93 µM)	0.5 (≈ 3.87 µM)	0.12 (≈ 0.93 µM)	64 (≈ 496 µM)	0.5 (≈ 3.87 µM)		2 (≈ 15.5 µM)	0.12 (≈ 0.93 µM)	0.12 (≈ 0.93 µM)	0.25 (≈ 1.94 µM)			
CCC(C)n1ncn(-c2ccc(N3CCN(c4ccc(OCC5COC(Cn6cncn6)(c6ccc(Cl)cc6Cl)O5)cc4)CC3)cc2)c1=O (configuration not stated) [ITRACONAZOLE]	0.12 (≈ 0.17 µM)	0.12 (≈ 0.17 µM)	0.25 (≈ 0.354 µM)	0.12 (≈ 0.17 µM)	0.06 (≈ 0.085 µM)	0.12 (≈ 0.17 µM)	0.12 (≈ 0.17 µM)	0.12 (≈ 0.17 µM)	1 (≈ 1.42 µM)	0.12 (≈ 0.17 µM)	0.03 (≈ 0.0425 µM)		0.5 (≈ 0.709 µM)	0.25 (≈ 0.354 µM)	0.25 (≈ 0.354 µM)	0.5 (≈ 0.709 µM)			MIC (Candida tropicalis): 0.12 µg/mL (≈ 0.17 µM); MIC (Nakaseomyces glabratus): 0.5 µg/mL (≈ 0.709 µM)
CCCCCOc1ccc(-c2cc(-c3ccc(C(=O)N[C@H]4C[C@@H](O)[C@@H](O)NC(=O)[C@@H]5[C@@H](O)[C@@H](C)CN5C(=O)[C@H]([C@H](O)CC(N)=O)NC(=O)[C@H]([C@H](O)[C@@H](O)c5ccc(O)c(OS(=O)(=O)O)c5)NC(=O)[C@@H]5C[C@@H](O)CN5C(=O)[C@H]([C@@H](C)O)NC4=O)cc3)no2)cc1 [MICAFUNGIN] (X1-[Orn(4R-OH,5R-OH)]T[Hyp][hTyr(3S-OH,4S-OH,3'-OSO3H)][Gln(3R-OH)][Pro(3S-OH,4S-Me)]; lactam 1-C)		0.12 (≈ 0.0945 µM)	0.12 (≈ 0.0945 µM)	2 (≈ 1.57 µM)	0.03 (≈ 0.0236 µM)	0.03 (≈ 0.0236 µM)	0.03 (≈ 0.0236 µM)	0.12 (≈ 0.0945 µM)	0.25 (≈ 0.197 µM)	0.03 (≈ 0.0236 µM)	0.03 (≈ 0.0236 µM)		0.06 (≈ 0.0472 µM)	4 (≈ 3.15 µM)	0.5 (≈ 0.394 µM)	0.25 (≈ 0.197 µM)	0.5 (≈ 0.394 µM)	0.5 (≈ 0.394 µM)	
CC[C@@H]([C@H](C)O)n1ncn(-c2ccc(N3CCN(c4ccc(OC[C@@H]5CO[C@@](Cn6cncn6)(c6ccc(F)cc6F)C5)cc4)CC3)cc2)c1=O [POSACONAZOLE]		0.5 (≈ 0.713 µM)	0.03 (≈ 0.0428 µM)	0.12 (≈ 0.171 µM)	0.01 (≈ 0.0143 µM)	0.03 (≈ 0.0428 µM)	0.03 (≈ 0.0428 µM)	0.12 (≈ 0.171 µM)	0.12 (≈ 0.171 µM)	0.25 (≈ 0.357 µM)	0.03 (≈ 0.0428 µM)		0.12 (≈ 0.171 µM)	0.25 (≈ 0.357 µM)	0.03 (≈ 0.0428 µM)	0.25 (≈ 0.357 µM)			MIC (Clavispora lusitaniae): 0.03 µg/mL (≈ 0.0428 µM)
C[C@@H](c1ncncc1F)[C@](O)(Cn1cncn1)c1ccc(F)cc1F [VORICONAZOLE]		1 (≈ 2.86 µM)	0.5 (≈ 1.43 µM)	0.06 (≈ 0.172 µM)	0.03 (≈ 0.0859 µM)	0.25 (≈ 0.716 µM)	0.03 (≈ 0.0859 µM)	0.12 (≈ 0.344 µM)	0.06 (≈ 0.172 µM)	0.06 (≈ 0.172 µM)	0.01 (≈ 0.0286 µM)	0.01 (≈ 0.0286 µM)	0.03 (≈ 0.0859 µM)	4 (≈ 11.5 µM)	0.12 (≈ 0.344 µM)	0.5 (≈ 1.43 µM)			MIC (Candida parapsilosis [2]): 0.06 µg/mL (≈ 0.172 µM)
